Activity calls are given as the source filed them. No cut-off for these calls is given here.
Tests used:
[1] = AUC in Sprague-Dawley rat at 2 mg/kg, po; type: ADME, organism-based; set-up: dose 2 mg/kg, route oral; conditions: plasma
Method in brief: (§1)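 Sprague–Dawley rats; 1 mg/kg iv and 2 mg/kg p.o., both as solutions in EtOH/PEG400/water (10:50:40). Plasma AUC measured for the parent and, where applicable, for the epimerized metabolite formed in vivo.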

[2] = target: T1, Diacylglycerol O-acyltransferase 1 (Mus musculus, UniProt Q9Z2A7); test: Inhibition of mouse DGAT1
T1 sequence (Q9Z2A7 whole entry): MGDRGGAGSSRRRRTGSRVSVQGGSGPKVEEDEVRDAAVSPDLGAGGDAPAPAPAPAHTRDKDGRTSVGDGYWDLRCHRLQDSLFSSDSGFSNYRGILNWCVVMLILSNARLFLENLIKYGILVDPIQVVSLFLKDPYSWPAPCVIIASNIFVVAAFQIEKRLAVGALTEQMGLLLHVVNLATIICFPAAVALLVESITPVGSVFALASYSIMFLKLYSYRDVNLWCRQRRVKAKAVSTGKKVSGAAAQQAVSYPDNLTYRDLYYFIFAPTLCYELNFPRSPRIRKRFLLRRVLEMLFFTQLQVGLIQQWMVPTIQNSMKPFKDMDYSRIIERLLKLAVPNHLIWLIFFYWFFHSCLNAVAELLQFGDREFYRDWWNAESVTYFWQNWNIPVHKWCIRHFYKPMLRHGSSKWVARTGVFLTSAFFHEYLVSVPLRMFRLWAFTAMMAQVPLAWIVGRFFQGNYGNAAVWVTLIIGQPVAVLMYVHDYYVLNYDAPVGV

[3] = target: T2, Diacylglycerol O-acyltransferase 1 (Homo sapiens, UniProt O75907); test: Inhibition of human DGAT1
T2 sequence (O75907 whole entry): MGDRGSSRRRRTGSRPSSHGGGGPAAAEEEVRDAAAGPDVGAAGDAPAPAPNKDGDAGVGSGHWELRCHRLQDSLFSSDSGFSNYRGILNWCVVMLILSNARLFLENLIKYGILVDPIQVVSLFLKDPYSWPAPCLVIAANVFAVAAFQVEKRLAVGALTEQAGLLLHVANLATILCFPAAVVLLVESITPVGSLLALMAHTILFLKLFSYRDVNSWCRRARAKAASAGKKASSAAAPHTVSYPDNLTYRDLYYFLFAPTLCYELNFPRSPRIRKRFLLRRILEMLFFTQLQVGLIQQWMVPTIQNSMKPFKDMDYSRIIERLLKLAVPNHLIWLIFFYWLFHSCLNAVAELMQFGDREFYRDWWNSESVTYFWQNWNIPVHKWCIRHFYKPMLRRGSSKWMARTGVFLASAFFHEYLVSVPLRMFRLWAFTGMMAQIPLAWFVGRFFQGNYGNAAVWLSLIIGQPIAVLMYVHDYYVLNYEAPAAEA

Rattus norvegicus [4] = test: AUC in Sprague-Dawley rat assessed as cis-4-(5-(5-fluoro-1H-benzo[d]imidazol-2-yl)-2,3'-bipyridin-6'-yloxy)cyclohexanecarboxylic acid at 2 mg/kg, po; type: ADME, organism-based, Plasma; set-up: dose 2 mg/kg, route oral; conditions: in vivo; method in brief: as §1
[5] = Volume of distribution at steady state in Sprague-Dawley rat at 1 mg/kg, iv; type: ADME, organism-based; set-up: dose 1 mg/kg, route intravenous; conditions: in vivo, read-out: Vdss
Method in brief: (§2)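 Sprague–Dawley rats; intravenous dose of 1 mg/kg given as a solution in EtOH/PEG400/water (10:50:40).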

[6] = Bioavailability in Sprague-Dawley rat at 1 mg/kg, iv; type: ADME, organism-based; conditions: in vivo; method in brief: as §2
[7] = Half life in Sprague-Dawley rat at 1 mg/kg, iv; type: ADME, organism-based; set-up: dose 1 mg/kg, route intravenous; conditions: in vivo; method in brief: as §2
[8] = Clearance in Sprague-Dawley rat at 1 mg/kg, iv; type: ADME, organism-based; set-up: dose 1 mg/kg, route intravenous; conditions: in vivo; method in brief: as §2
[9] = Lipophilicity, log D of the compound by HPLC analysis; type: physicochemical
Canis familiaris = test: Reduction in triglyceride excursion in dog at 3 mg/kg, po administered 1 hr prior lipid-challenge measured up to 24 hrs by lipid tolerance test; type: functional, organism-based; set-up: dose 3 mg/kg; conditions: Canis lupus familiaris
Method in brief: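 Dog lipid tolerance test. Oral dose of 3 mg/kg in 0.5% methyl cellulose; lipid challenge 1 h after dosing; triglyceride excursion compared with a vehicle group over time; plasma drug levels sampled from 0 to 24 h.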

Mus musculus [10] = test: Reduction in triglyceride excursion in mouse at 3 mg/kg, po by lipid tolerance test; type: functional; set-up: scale not given: the % may be the effect or the level left
Rattus norvegicus [11] = test: Dose normalized AUC in Sprague-Dawley rat at 1 mg/kg, iv and 2 mg/kg, po; type: ADME, organism-based; conditions: in vivo; method in brief: as §1
Mus musculus [12] = test: Reduction in triglyceride excursion in mouse at 10 mg/kg, po measured at 18 hrs by lipid tolerance test; type: functional; set-up: scale not given: the % may be the effect or the level left
Method in brief: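 Mouse lipid tolerance test. Oral dose of 10 mg/kg as a suspension in 0.5% methylcellulose; triglyceride reduction read at 18 h.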

| Compound | IC50 [2] [nM] | IC50 [3] [nM] | logD [9] | Activity (Mus musculus [12]) [%] | also measured |
| --- | --- | --- | --- | --- | --- |
| COc1ccc2[nH]c(-c3ccc(-c4ccc(O[C@H]5CC[C@H](C(=O)O)CC5)nc4)nc3)nc2n1 | – | 14 | – | – | – |
| N#Cc1ccc2nc(-c3ccc(-c4ccc(O[C@H]5CC[C@@H](C(=O)O)CC5)nc4)nc3)[nH]c2c1 | 36 | 3.2 | – | – | – |
| O=C(O)[C@H]1CC[C@@H](Oc2ccc(-c3ccc(-c4nc5cc(F)c(F)cc5[nH]4)cn3)cn2)CC1 | 3.4 | 1.4 | 1.28 | – | – |
| O=C(O)[C@H]1CC[C@@H](Oc2ccc(-c3ccc(-c4nc5cc(F)ccc5[nH]4)cn3)cn2)CC1 | – | – | – | – | Activity (Canis familiaris): Active; Activity (Mus musculus [10]): 72% |
| O=C(O)[C@H]1CC[C@H](Oc2ccc(-c3ccc(-c4nc5cc(F)c(F)cc5[nH]4)cn3)cn2)CC1 | 4.3 | 1.3 | – | – | – |

The next lines start with results.

| IC50 [2] [nM] | IC50 [3] [nM] | logD [9] | Compound | Activity (Mus musculus [12]) [%] | also measured |
| --- | --- | --- | --- | --- | --- |
| 8.1 | 2.5 | – | O=C(O)[C@H]1CC[C@H](Oc2ccc(-c3ccc(-c4nc5ccc(F)cc5[nH]4)cn3)cn2)CC1 | – | AUC [1]: 4.47 µM·h; AUC (Rattus norvegicus [4]): 0.48 µM·h; Vd [5]: 0.46 L/kg; bioavailability [6]: 24%; half-life [7]: 0.86 h; clearance [8]: 4.2 mL/min/kg |
| 3.7 | 2.1 | 1.42 | O=C(O)[C@H]1CC[C@@H](Oc2ccc(-c3ccc(-c4nc5ccc(Cl)cc5[nH]4)cn3)cn2)CC1 | 144 | AUC/dose (Rattus norvegicus [11]): 2.4 µM·h/mg/kg; Vd [5]: 0.34 L/kg; bioavailability [6]: 19%; half-life [7]: 3.7 h; clearance [8]: 3 mL/min/kg |
| 4.4 | 3 | 1.72 | O=C(O)[C@H]1CC[C@H](Oc2ccc(-c3ccc(-c4nc5cc(C(F)(F)F)ccc5[nH]4)cn3)cn2)CC1 | 84 | – |
| 12 | 5.3 | – | O=C(O)[C@H]1CC[C@H](Oc2ccc(-c3ccc(-c4nc5ccccc5[nH]4)cn3)cn2)CC1 | – | – |
| 4.2 | 2 | 1.43 | O=C(O)[C@H]1CC[C@H](Oc2ccc(-c3ccc(-c4nc5cc(Cl)ccc5[nH]4)cn3)cn2)CC1 | 83 | – |

From ChEMBL document CHEMBL2407079, “Potent DGAT1 Inhibitors in the Benzimidazole Class with a Pyridyl-oxy-cyclohexanecarboxylic Acid Moiety” (ACS Med Chem Lett, 2013)
